From ChEMBL document CHEMBL5500387, “Design, synthesis of combretastatin A-4 piperazine derivatives as potential antitumor agents by inhibiting tubulin polymerization and inducing autophagy in HCT116 cells” (Eur J Med Chem, 2024)

What was measured:
[1] = Octanol-water partition coefficient, log P of the compound at pH 7.4 at 4 mg measured after 24 hrs by liquid chromatography; assay type: physicochemical
Procedure, shortened: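 4 mg of compound was dissolved in 1 mL water-saturated n-octanol and held 24 h at room temperature, then centrifuged. The supernatant was mixed with an equal volume of octanol-saturated water, stood 24 h, centrifuged and the phases separated. Phase concentrations were measured by LC standard curves. log P = log(C_octanol/C_water). At least three independent runs.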

[2] = test system: HCT-116; assay: Cytotoxicity against human HCT-116 cells assessed as inhibition of cell proliferation measured after 72 hrs by CCK-8 assay; assay type: functional, cell-based; details: HCT-116, 72 h
Procedure, shortened: (§1)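 Cells seeded at 2×10^3 per well and grown overnight in 10% FBS medium: HCT116 in McCoy's 5A, A549 and AGS in F-12K, SK-MES-1 in DMEM. Compounds added at varied concentrations with 0.1% DMSO control, 72 h at 37 °C. 10% CCK-8 for 2 h, then A450 read. Survival = (As−Ab)/(Ac−Ab)×100%. IC50 from curve fitting.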

[3] = test system: A549; assay: Cytotoxicity against human A549 cells assessed as inhibition of cell proliferation measured after 72 hrs by CCK-8 assay; assay type: functional, cell-based; details: A549, 72 h; procedure, shortened: as §1
[4] = test system: AGS; assay: Cytotoxicity against human AGS cells assessed as inhibition of cell proliferation measured after 72 hrs by CCK-8 assay; assay type: functional, cell-based; procedure, shortened: as §1
[5] = test system: SK-MES-1; assay: Cytotoxicity against human SK-MES-1 cells assessed as inhibition of cell proliferation measured after 72 hrs by CCK-8 assay; assay type: functional, cell-based; details: SK-MES-1, 72 h; procedure, shortened: as §1
[6] = Cytotoxicity against human NCM460 cells assessed as inhibition of cell proliferation measured after 72 hrs by CCK-8 assay; assay type: toxicity, cell-based
Procedure, shortened: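 NCM460 normal colonic epithelial cells seeded at 2×10^3 cells/well and grown overnight in RPMI-1640 with 10% FBS. Compounds added at a range of concentrations, 0.1% DMSO as negative control, 72 h at 37 °C. Read-out by CCK-8 (10%, 2 h) at 450 nm. Survival = (As−Ab)/(Ac−Ab)×100%; IC50 taken as concentration giving 50% inhibition of proliferation.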

Compound	IC50 [2] [nM]	other results
COc1ccc(/C=C(/C(=O)N2CCN(c3ccc(C)cc3)CC2)c2cc(OC)c(OC)c(OC)c2)cc1O[C@H]1O[C@@H](CO)[C@H](O[C@@H]2O[C@H](CO)[C@H](O)[C@H](O)[C@H]2O)[C@@H](O)[C@@H]1O	–	logD at 24 h [1]: -0.824
COc1ccc(/C=C(/C(=O)N2CCS(=O)(=O)CC2)c2cc(OC)c(OC)c(OC)c2)cc1O	1990	–
COc1ccc(/C=C(/C(=O)N2CCNCC2)c2cc(OC)c(OC)c(OC)c2)cc1O	735	–
COc1ccc(/C=C(/C(=O)N2CCN(c3ccc(C)cc3)CC2)c2cc(OC)c(OC)c(OC)c2)cc1O[C@H]1O[C@H](CO)[C@@H](O)[C@H](O)[C@@H]1O	–	logD at 24 h [1]: -0.638
COc1ccc(/C=C(/C(=O)N2CCN(Cc3ccc(F)cc3)CC2)c2cc(OC)c(OC)c(OC)c2)cc1O	2100	–
COc1ccc(/C=C(/C(=O)N2CCN(c3ccccc3Cl)CC2)c2cc(OC)c(OC)c(OC)c2)cc1O	1840	–
COc1ccc(/C=C(/C(=O)N2CCOCC2)c2cc(OC)c(OC)c(OC)c2)cc1O	926	–
COc1ccc(/C=C(/C(=O)N2CCN(Cc3cccc(C)c3)CC2)c2cc(OC)c(OC)c(OC)c2)cc1O	3640	–
COc1cccc(N2CCN(C(=O)/C(=C/c3ccc(OC)c(O)c3)c3cc(OC)c(OC)c(OC)c3)CC2)c1	1860	–
COc1ccc(/C=C(/C(=O)N2CCN(c3ccc(C)cc3)CC2)c2cc(OC)c(OC)c(OC)c2)cc1O[C@H]1O[C@@H](CO)[C@H](O)[C@@H](O)[C@@H]1O	–	logD at 24 h [1]: -0.538
COc1ccc(/C=C(/C(=O)N2CCN(c3ccc(Br)cc3)CC2)c2cc(OC)c(OC)c(OC)c2)cc1O	716	IC50 [3]: 547 nM; IC50 [4]: 1350 nM; IC50 [5]: 803 nM
COc1ccc(N2CCN(C(=O)/C(=C/c3ccc(OC)c(O)c3)c3cc(OC)c(OC)c(OC)c3)CC2)cc1	941	IC50 [3]: 657 nM; IC50 [4]: 882 nM; IC50 [5]: 605 nM
COc1ccc(/C=C(/C(=O)N2CCN(c3ccc(C#N)cc3)CC2)c2cc(OC)c(OC)c(OC)c2)cc1O	3350	–
COc1ccc(/C=C(/C(=O)N2CCSCC2)c2cc(OC)c(OC)c(OC)c2)cc1O	1150	–
COc1ccc(/C=C(/C(=O)N2CCN(Cc3ccccc3C)CC2)c2cc(OC)c(OC)c(OC)c2)cc1O	2850	–
COc1ccc(/C=C(/C(=O)N2CCN(c3ccc(F)cc3)CC2)c2cc(OC)c(OC)c(OC)c2)cc1O	253	IC50 [3]: 270 nM; IC50 [4]: 531 nM; IC50 [5]: 385 nM
COc1ccc(/C=C(/C(=O)N2CCN(Cc3ccc(C)cc3)CC2)c2cc(OC)c(OC)c(OC)c2)cc1O	1980	–
COc1ccc(/C=C(/C(=O)N2CCN(Cc3ccc(Cl)cc3)CC2)c2cc(OC)c(OC)c(OC)c2)cc1O	2690	–
COc1ccc(/C=C(/C(=O)N2CCN(c3ccc(Cl)cc3)CC2)c2cc(OC)c(OC)c(OC)c2)cc1O	593	IC50 [3]: 366 nM; IC50 [4]: 1110 nM; IC50 [5]: 753 nM
COc1ccc(/C=C(/C(=O)N2CCN(c3ccc(C)cc3)CC2)c2cc(OC)c(OC)c(OC)c2)cc1O[C@H]1O[C@@H](CO)[C@@H](O)[C@@H](O)[C@@H]1O	–	logD at 24 h [1]: -0.432
COc1ccc(/C=C(/C(=O)N2CCN(c3ccccc3F)CC2)c2cc(OC)c(OC)c(OC)c2)cc1O	1380	–
COc1ccc(/C=C(/C(=O)N2CCCC2)c2cc(OC)c(OC)c(OC)c2)cc1O	2480	–
COc1ccc(/C=C(/C(=O)N2CCN(c3ccc([N+](=O)[O-])cc3)CC2)c2cc(OC)c(OC)c(OC)c2)cc1O	2770	–
COc1ccc(/C=C(/C(=O)N2CCN(c3ccccc3C)CC2)c2cc(OC)c(OC)c(OC)c2)cc1O	1580	–
COc1ccc(/C=C(/C(=O)N2CCN(c3cccc(C)c3)CC2)c2cc(OC)c(OC)c(OC)c2)cc1O	1770	–
COc1ccc(/C=C\c2cc(OC)c(OC)c(OC)c2)cc1O [COMBRETASTATIN A4]	–	logD at 24 h [1]: 2.14; IC50 [4]: 74 nM; IC50 [5]: 7 nM; IC50 at 72 h [6]: 11 nM
